Assay results as given in ChEMBL document CHEMBL4138085, “Design, synthesis and antimicrobial evaluation of novel benzimidazole-incorporated sulfonamide analogues” (Eur J Med Chem, 2017).

Columns and labels:
Staphylococcus aureus [1] = assay: Antibacterial activity against Staphylococcus aureus ATCC 25923 after 24 hrs by NCCLS two fold broth microdilution method; format: functional; details: ATCC 25923, 24 h
How it was run: (§1)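 Two-fold serial broth microdilution in 96-well plates following NCCLS. Compounds were dissolved in DMSO as stocks, then diluted in Mueller–Hinton broth to final concentrations of 0.5–512 µg/mL. Plates were inoculated and incubated at 37 °C for 24 h, with growth read visually and spectrophotometrically. MIC was taken as the lowest concentration giving complete growth inhibition. Run in triplicate, with a DMSO-plus-inoculum solvent control.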

Staphylococcus aureus [2] = assay: Antibacterial activity against methicillin-resistant Staphylococcus aureus N315 after 24 hrs by NCCLS two fold broth microdilution method; format: functional; details: N315, 24 h
How it was run: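 Two-fold serial broth microdilution per NCCLS. Chloromycin and norfloxacin as reference drugs; DMSO with inoculum, no drug, as solvent control. Incubation 37 °C for 24 h. Growth read visually and spectrophotometrically. MIC is the lowest concentration completely inhibiting growth; triplicate.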

Bacillus subtilis = assay: Antibacterial activity against Bacillus subtilis ATCC 21216 after 24 hrs by NCCLS two fold broth microdilution method; format: functional; details: ATCC 21216, 24 h; how it was run: as §1
Micrococcus luteus = assay: Antibacterial activity against Micrococcus luteus ATCC 4698 after 24 hrs by NCCLS two fold broth microdilution method; format: functional; details: NCTC 2665, 24 h; how it was run: as §1
Bacillus = assay: Antibacterial activity against Bacillus proteus ATCC 13315 after 24 hrs by NCCLS two fold broth microdilution method; format: functional; details: ATCC 13315, 24 h; how it was run: as §1
Escherichia coli = assay: Antibacterial activity against Escherichia coli ATCC 8099 after 24 hrs by NCCLS two fold broth microdilution method; format: functional; details: ATCC 8099, 24 h
How it was run: (§2)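 Two-fold serial broth microdilution in 96-well plates following NCCLS. Plates were inoculated and incubated at 37 °C for 24 h, with growth read visually and spectrophotometrically. MIC was taken as the lowest concentration giving complete growth inhibition. Run in triplicate, with a DMSO-plus-inoculum solvent control.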

Pseudomonas aeruginosa = assay: Antibacterial activity against Pseudomonas aeruginosa ATCC 27853 after 24 hrs by NCCLS two fold broth microdilution method; format: functional; details: ATCC 27853, 24 h; how it was run: as §2
Salmonella typhi = assay: Antibacterial activity against Bacillus typhi after 24 hrs by NCCLS two fold broth microdilution method; format: functional, Salmonella enterica subsp. enterica serovar Typhi; details: Salmonella enterica
How it was run: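 Two-fold serial broth microdilution per NCCLS. DMSO stocks diluted in Mueller–Hinton broth to 512, 256, 128, 64, 32, 16, 8, 4, 2, 1, 0.5 µg/mL. Chloromycin and norfloxacin as reference drugs; DMSO with inoculum, no drug, as solvent control. Incubation 37 °C for 24 h. Growth read visually and spectrophotometrically. MIC is the lowest concentration completely inhibiting growth; triplicate.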

Candida albicans = assay: Antifungal activity against Candida albicans ATCC 76615 after 24 hrs by NCCLS two fold broth microdilution method; format: functional; details: ATCC 76615, 24 h
How it was run: (§3)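 Two-fold serial microdilution following NCCLS. A spore suspension in sterile distilled water was prepared from one-day-old cultures grown on Sabouraud agar and adjusted to a final 1–5 × 10^3 spores/mL. DMSO stocks were diluted in RPMI 1640 to eleven concentrations (0.5–512 µg/mL), inoculated and held at 35 °C for 24 h. Growth was read visually and spectrophotometrically, MIC was the lowest concentration with complete inhibition, and runs were in triplicate.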

Pichia norvegensis = assay: Antifungal activity against Candida mycoderma after 24 hrs by NCCLS two fold broth microdilution method; format: functional
Cyberlindnera jadinii = assay: Antifungal activity against Candida utilis after 24 hrs by NCCLS two fold broth microdilution method; format: functional; details: Williopsis jadinii; how it was run: as §3
Saccharomyces cerevisiae = assay: Antifungal activity against Saccharomyces cerevisiae after 24 hrs by NCCLS two fold broth microdilution method; format: functional; how it was run: as §3
Aspergillus flavus = assay: Antifungal activity against Aspergillus flavus after 24 hrs by NCCLS two fold broth microdilution method; format: functional; how it was run: as §3

Measured: MIC

CCCCCCCCCCCCCCCCCCn1c(CS(=O)(=O)c2ccc(NC(C)=O)cc2)nc2ccccc21
128 µg/mL: Staphylococcus aureus [1]
512 µg/mL: Staphylococcus aureus [2] | Bacillus subtilis | Micrococcus luteus | Bacillus | Escherichia coli | Pseudomonas aeruginosa | Salmonella typhi | Candida albicans | Pichia norvegensis | Cyberlindnera jadinii | Saccharomyces cerevisiae | Aspergillus flavus

Nc1ccc(S(=O)(=O)Cc2nc3ccccc3n2Cc2ccc(Cl)c(Cl)c2)cc1
64 µg/mL: Salmonella typhi | Candida albicans
128 µg/mL: Staphylococcus aureus [2]
512 µg/mL: Staphylococcus aureus [1] | Bacillus subtilis | Bacillus | Escherichia coli | Pseudomonas aeruginosa | Pichia norvegensis | Aspergillus flavus
256 µg/mL: Micrococcus luteus | Cyberlindnera jadinii | Saccharomyces cerevisiae

CCCCCCCCn1c(CS(=O)(=O)c2ccc(N)cc2)nc2ccccc21
256 µg/mL: Pichia norvegensis
64 µg/mL: Candida albicans
512 µg/mL: Staphylococcus aureus [1] | Staphylococcus aureus [2] | Bacillus subtilis | Micrococcus luteus | Bacillus | Escherichia coli | Pseudomonas aeruginosa | Salmonella typhi | Cyberlindnera jadinii | Saccharomyces cerevisiae | Aspergillus flavus

CCCCCCCCCCCCCCCCCCn1c(CS(=O)(=O)c2ccc(N)cc2)nc2ccccc21
256 µg/mL: Micrococcus luteus
64 µg/mL: Pichia norvegensis | Saccharomyces cerevisiae
512 µg/mL: Staphylococcus aureus [1] | Staphylococcus aureus [2] | Bacillus subtilis | Bacillus | Escherichia coli | Pseudomonas aeruginosa | Salmonella typhi | Candida albicans | Cyberlindnera jadinii | Aspergillus flavus

CC(=O)Nc1ccc(S(=O)(=O)Cc2nc3ccccc3n2Cc2ccccc2Cl)cc1
16 µg/mL: Pseudomonas aeruginosa | Salmonella typhi
8 µg/mL: Aspergillus flavus
32 µg/mL: Staphylococcus aureus [1] | Staphylococcus aureus [2] | Bacillus subtilis | Escherichia coli | Candida albicans
512 µg/mL: Bacillus | Pichia norvegensis | Cyberlindnera jadinii | Saccharomyces cerevisiae
64 µg/mL: Micrococcus luteus

Nc1ccc(S(=O)(=O)Cc2nc3ccccc3n2Cc2ccccc2Cl)cc1
16 µg/mL: Staphylococcus aureus [1] | Bacillus subtilis | Pseudomonas aeruginosa | Salmonella typhi | Candida albicans
64 µg/mL: Micrococcus luteus
128 µg/mL: Escherichia coli
256 µg/mL: Bacillus
512 µg/mL: Pichia norvegensis | Cyberlindnera jadinii | Saccharomyces cerevisiae
32 µg/mL: Staphylococcus aureus [2] | Aspergillus flavus

CCCCCCn1c(CS(=O)(=O)c2ccc(NC(C)=O)cc2)nc2ccccc21
128 µg/mL: Bacillus subtilis
256 µg/mL: Micrococcus luteus | Bacillus
512 µg/mL: Staphylococcus aureus [1] | Staphylococcus aureus [2] | Escherichia coli | Pseudomonas aeruginosa | Salmonella typhi | Candida albicans | Pichia norvegensis | Cyberlindnera jadinii | Saccharomyces cerevisiae | Aspergillus flavus

CCCCCCCCCCCCn1c(CS(=O)(=O)c2ccc(NC(C)=O)cc2)nc2ccccc21
256 µg/mL: Escherichia coli
512 µg/mL: Staphylococcus aureus [1] | Staphylococcus aureus [2] | Bacillus subtilis | Micrococcus luteus | Bacillus | Pseudomonas aeruginosa | Salmonella typhi | Candida albicans | Pichia norvegensis | Cyberlindnera jadinii | Saccharomyces cerevisiae | Aspergillus flavus

CC(=O)Nc1ccc(S(=O)(=O)Cc2nc3ccccc3[nH]2)cc1
16 µg/mL: Cyberlindnera jadinii
128 µg/mL: Staphylococcus aureus [2] | Micrococcus luteus | Salmonella typhi | Aspergillus flavus
32 µg/mL: Staphylococcus aureus [1] | Bacillus subtilis | Pseudomonas aeruginosa | Candida albicans | Saccharomyces cerevisiae
64 µg/mL: Bacillus | Escherichia coli | Pichia norvegensis

CCCCCCCCCCn1c(CS(=O)(=O)c2ccc(NC(C)=O)cc2)nc2ccccc21
16 µg/mL: Cyberlindnera jadinii
512 µg/mL: Staphylococcus aureus [1] | Staphylococcus aureus [2] | Bacillus subtilis | Micrococcus luteus | Bacillus | Escherichia coli | Pseudomonas aeruginosa | Salmonella typhi | Candida albicans | Pichia norvegensis | Saccharomyces cerevisiae | Aspergillus flavus

Nc1ccc(S(=O)(=O)Cc2nc3ccccc3n2Cc2ccc(F)cc2)cc1
32 µg/mL: Candida albicans | Saccharomyces cerevisiae
256 µg/mL: Escherichia coli | Aspergillus flavus
512 µg/mL: Staphylococcus aureus [2] | Bacillus subtilis | Micrococcus luteus | Pichia norvegensis
16 µg/mL: Staphylococcus aureus [1] | Pseudomonas aeruginosa | Salmonella typhi
128 µg/mL: Bacillus | Cyberlindnera jadinii

Nc1ccc(S(=O)(=O)Cc2nc3ccccc3n2CCCCCn2c3ccccc3c3ccccc32)cc1
512 µg/mL: Staphylococcus aureus [1] | Micrococcus luteus | Bacillus | Pseudomonas aeruginosa | Candida albicans | Cyberlindnera jadinii
64 µg/mL: Escherichia coli | Salmonella typhi | Saccharomyces cerevisiae
32 µg/mL: Bacillus subtilis
16 µg/mL: Pichia norvegensis
128 µg/mL: Staphylococcus aureus [2] | Aspergillus flavus

CCCn1c(CS(=O)(=O)c2ccc(N)cc2)nc2ccccc21
128 µg/mL: Staphylococcus aureus [2]
8 µg/mL: Aspergillus flavus
32 µg/mL: Bacillus subtilis | Salmonella typhi | Saccharomyces cerevisiae
4 µg/mL: Pichia norvegensis
256 µg/mL: Staphylococcus aureus [1] | Micrococcus luteus | Bacillus | Pseudomonas aeruginosa
64 µg/mL: Escherichia coli | Candida albicans | Cyberlindnera jadinii

CCCCCn1c(CS(=O)(=O)c2ccc(N)cc2)nc2ccccc21
256 µg/mL: Micrococcus luteus | Aspergillus flavus
128 µg/mL: Saccharomyces cerevisiae
512 µg/mL: Staphylococcus aureus [1] | Staphylococcus aureus [2] | Bacillus subtilis | Bacillus | Escherichia coli | Pseudomonas aeruginosa | Salmonella typhi | Candida albicans | Pichia norvegensis | Cyberlindnera jadinii
